Assay outcomes as filed in PubChem.
Shown are actives, neighbours in structure and some others; about 3.5% of the full set was active somewhere.
RGS4 act = RGS4 potentiation or activation; HEK293 M3R/inducible RGS4, carbachol calcium flux Fluo4; stronger effect = lower value; B-score at 10 µM; actives 0.92% (n = 310,000);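 active = B-score of the integrated calcium signal more than 4 SD below the library mean, with starting fluorescence not abnormally high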;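 note: negative B-score means reduced calcium response which marks RGS4 activation or potentiation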
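System: HEK293 FlpIn-TREx cells, stable M3R, doxycycline-inducible RGS4. Timing: overnight RGS4 induction, 30 min dye load 37 °C, 20 min compound RT. Also added: carbachol, ECmax concentration. Measured by: Fluo4 fluorescence kinetic imaging of calcium. Evaluation: integrated calcium ratio converted to B score.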
MrgX1 ag = activates human MrgX1 receptor signaling; actives 0.44% (n = 310,000); MrgX1-HEK293 cells, Fluo-4 calcium fluorescence, agonist mode; stronger effect = higher value; B-score at 10 µM; Q96LB2;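 active = calcium response B-score plate-corrected fluorescence ratio at least 3 library SD, with starting fluorescence B-score inside 5 SD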
Target sequence (Q96LB2 whole entry, looked up): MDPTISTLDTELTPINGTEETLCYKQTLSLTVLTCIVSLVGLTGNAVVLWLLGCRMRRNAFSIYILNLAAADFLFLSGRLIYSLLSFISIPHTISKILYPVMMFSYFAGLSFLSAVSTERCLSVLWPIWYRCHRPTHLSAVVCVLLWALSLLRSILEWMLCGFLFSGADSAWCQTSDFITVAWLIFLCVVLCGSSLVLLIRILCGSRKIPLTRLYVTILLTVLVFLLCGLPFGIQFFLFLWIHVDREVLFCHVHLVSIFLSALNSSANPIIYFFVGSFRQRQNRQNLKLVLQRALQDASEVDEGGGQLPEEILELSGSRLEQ
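Material: MrgX1-expressing HEK293 cells / Dosing: compound as first of three additions / Incubation: overnight seeding, then 1 h dark dye loading / Signal: Fluo-4 NW calcium fluorescence / Evaluation: B-scored fluorescence response ratio / Benchmarks: positive and negative control wells on each plate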
MrgX1 antagonist = blocks BAM8-22 activation of human MrgX1 receptor; actives 1.3% (n = 310,000); MRGX1-HEK293 calcium flux, Fluo-4, BAM8-22 antagonism; stronger effect = lower value; Q96LB2; AID 588676; B-score at 10 µM;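 active = calcium-response B-score plate-corrected more than 3 library SD below zero, starting fluorescence within 5 deviations, no agonist response on first addition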;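 note: peak minus trough fluorescence over baseline after final BAM8-22 challenge near maximal dose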
MrgX1 allo act = human MrgX1 positive allosteric modulation, primary screen | Q96LB2 | MrgX1-HEK293, Fluo-4 calcium flux, FDSS; stronger effect = higher value | B-score at 10 µM | actives 0.63% (n = 310,000) | AID 588675;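 active = plate-corrected calcium response at least 3 library SD above typical, normal starting fluorescence, not activating the receptor alone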;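 note: compound read alongside a low EC10 to EC30 dose of BAM8-22 agonist; peak minus trough fluorescence over baseline measured at the second addition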
RGS4 inh = human RGS4 inhibition; B-score at 10 µM; P49798; AID 463165; HEK293 M3R/RGS4 inducible, Fluo-4 calcium flux; stronger effect = higher value; triggered by carbachol at its EC20; actives 0.45% (n = 310,000);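 active = B-score, a plate-corrected calcium signal, over three deviations above library mean, with baseline fluorescence within five deviations of library mean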;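 note: RGS4 expression induced by doxycycline in cells with stable M3 receptor; B-score is computed from the integrated fluorescence ratio over baseline after carbachol; higher B-score means a larger calcium signal and so more RGS4 inhibition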
Target sequence (P49798 whole entry, looked up): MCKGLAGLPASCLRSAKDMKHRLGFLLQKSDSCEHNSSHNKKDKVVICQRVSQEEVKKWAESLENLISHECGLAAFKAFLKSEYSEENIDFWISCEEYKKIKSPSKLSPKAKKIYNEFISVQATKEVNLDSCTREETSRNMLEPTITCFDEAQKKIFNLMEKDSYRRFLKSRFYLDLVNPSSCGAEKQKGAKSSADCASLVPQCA
Numbers without * were called inactive.

What do the screens show for `COc1cc(/C=C2/SC(=Nc3ccc(O)cc3)NC2=O)ccc1O`?
RGS4 act: inactive; MrgX1 ag: inactive; MrgX1 antagonist: -5*; MrgX1 allo act: inactive; RGS4 inh: inactive

Results for COCC(C)NC(=O)c1ccc(CN2CCc3ccccc3C2)cc1 (configuration not stated) ?
RGS4 act: inactive; MrgX1 ag: inactive; MrgX1 antagonist: inactive; MrgX1 allo act: inactive; RGS4 inh: inactive

What do the screens show for `CCC(C)Sc1ccc(-c2nc3ccc(C)cn3c2NCc2ccccc2)cc1OC` (configuration not stated)?
RGS4 act: -8.6*; MrgX1 ag: inactive; MrgX1 antagonist: inactive; MrgX1 allo act: inactive; RGS4 inh: inactive

How did O=C(Nc1nc(-c2ccccn2)cs1)C1CC(=O)N(c2ccc3c(c2)OCCO3)C1 (configuration not stated) do in these assays?
RGS4 act: inactive; MrgX1 ag: inactive; MrgX1 antagonist: inactive; MrgX1 allo act: inactive; RGS4 inh: inactive

How did CCN(CC)CCN(CC(=O)Nc1c(C)cc(C)cc1C)C(=O)c1ccccc1 do in these assays?
RGS4 act: inactive; MrgX1 ag: inactive; MrgX1 antagonist: inactive; MrgX1 allo act: inactive; RGS4 inh: inactive

What do the screens show for `Cc1ccc(C)c2sc(N3CCN(C(=O)c4ccc([N+](=O)[O-])o4)CC3)nc12`?
RGS4 act: inactive; MrgX1 ag: inactive; MrgX1 antagonist: -7.55*; MrgX1 allo act: inactive; RGS4 inh: inactive

What do the screens show for `CCN(CC)c1ccc(/C=C2\C(=N)N3N=C(CC(=O)N4CCOCC4)SC3=NC2=O)cc1`?
RGS4 act: inactive; MrgX1 ag: 28.3*; MrgX1 antagonist: inactive; MrgX1 allo act: inactive; RGS4 inh: inactive

What do the screens show for `CCn1cc(CN2CCC(n3nccc3NC(=O)c3ccc4c(c3)OCO4)CC2)c(C)n1`?
RGS4 act: inactive; MrgX1 ag: inactive; MrgX1 antagonist: inactive; MrgX1 allo act: inactive; RGS4 inh: inactive

Results for COC1=C/C(=C/c2c(N)n3c(nc2=O)sc2cc(S(C)(=O)=O)ccc23)C=CC1=O ?
RGS4 act: inactive; MrgX1 ag: inactive; MrgX1 antagonist: inactive; MrgX1 allo act: 10.3*; RGS4 inh: inactive

How did COc1cccc(CN2CCCC(C(=O)c3ccc4c(c3)OCO4)C2)c1O (configuration not stated) do in these assays?
RGS4 act: inactive; MrgX1 ag: inactive; MrgX1 antagonist: inactive; MrgX1 allo act: inactive; RGS4 inh: inactive

How did CCCn1c(=O)c(C(=O)NNC(=O)c2ccc(Cl)cc2Cl)c(O)c2ccccc21 do in these assays?
RGS4 act: inactive; MrgX1 ag: 38.5*; MrgX1 antagonist: inactive; MrgX1 allo act: inactive; RGS4 inh: inactive

How did CCOC(=O)c1ccc2c(c1)n(CC)c(/C=C/N(C)c1ccccc1)[n+]2CC do in these assays?
RGS4 act: inactive; MrgX1 ag: inactive; MrgX1 antagonist: -4.97*; MrgX1 allo act: inactive; RGS4 inh: inactive

Results for O=C(N/C(=C/c1ccco1)C(=O)N1CCCCCC1)c1ccccc1 ?
RGS4 act: inactive; MrgX1 ag: inactive; MrgX1 antagonist: inactive; MrgX1 allo act: inactive; RGS4 inh: inactive

Results for Cc1cc(C)c2sc(N(CCCN(C)C)C(=O)c3ccc(S(=O)(=O)N4CCc5ccccc5C4)cc3)nc2c1 ?
RGS4 act: inactive; MrgX1 ag: inactive; MrgX1 antagonist: -7.51*; MrgX1 allo act: inactive; RGS4 inh: inactive

Results for CN(C(=O)COC(=O)c1nn(C)c(=O)c2ccccc12)c1c(N)n(Cc2ccccc2)c(=O)[nH]c1=O ?
RGS4 act: inactive; MrgX1 ag: inactive; MrgX1 antagonist: inactive; MrgX1 allo act: inactive; RGS4 inh: inactive

How did COc1cccc2cc(-c3cn4cccc(C)c4n3)c(=O)oc12 do in these assays?
RGS4 act: inactive; MrgX1 ag: 38.3*; MrgX1 antagonist: inactive; MrgX1 allo act: inactive; RGS4 inh: inactive

What do the screens show for `Cc1cccc(C)c1OCC(O)Cn1c2ccccc2c2ccccc21` (configuration not stated)?
RGS4 act: -7.1*; MrgX1 ag: inactive; MrgX1 antagonist: inactive; MrgX1 allo act: inactive; RGS4 inh: inactive

How did O=Cc1cn(-c2ccccc2)nc1-c1ccccc1 do in these assays?
RGS4 act: inactive; MrgX1 ag: inactive; MrgX1 antagonist: inactive; MrgX1 allo act: inactive; RGS4 inh: inactive

Results for CC1CCN(CC(=O)Nc2ccc(N3CCCCCC3)cc2)CC1 ?
RGS4 act: -6.99*; MrgX1 ag: inactive; MrgX1 antagonist: inactive; MrgX1 allo act: inactive; RGS4 inh: inactive

How did CC1(c2ccc(OC(F)F)cc2)NC(=O)N(CC(=O)Nc2ccc3[nH]c(=O)[nH]c3c2)C1=O (configuration not stated) do in these assays?
RGS4 act: inactive; MrgX1 ag: inactive; MrgX1 antagonist: inactive; MrgX1 allo act: inactive; RGS4 inh: inactive

How did COc1ccc(-n2c(C)cc(/C=C(\C#N)C(=O)NCc3ccco3)c2C)cc1 do in these assays?
RGS4 act: inactive; MrgX1 ag: inactive; MrgX1 antagonist: -4.86*; MrgX1 allo act: inactive; RGS4 inh: inactive

What do the screens show for `CCCCC(=O)Nc1ccc(C(=O)NNC(=S)NC(=O)c2ccccc2[N+](=O)[O-])cc1`?
RGS4 act: inactive; MrgX1 ag: inactive; MrgX1 antagonist: inactive; MrgX1 allo act: inactive; RGS4 inh: inactive

How did O=c1cc(-c2ccccc2Cl)oc2c(NS(=O)(=O)c3cc(Cl)cc(Cl)c3O)ccc(O)c12 do in these assays?
RGS4 act: inactive; MrgX1 ag: 40.4*; MrgX1 antagonist: inactive; MrgX1 allo act: inactive; RGS4 inh: inactive

How did C#CCSc1ncc(-c2ccccc2)cn1 do in these assays?
RGS4 act: inactive; MrgX1 ag: inactive; MrgX1 antagonist: -7.5*; MrgX1 allo act: inactive; RGS4 inh: inactive

Results for NS(=O)(=O)c1cccc(NS(=O)(=O)c2ccc(/C=C/C(=O)O)cc2)c1 ?
RGS4 act: inactive; MrgX1 ag: inactive; MrgX1 antagonist: inactive; MrgX1 allo act: inactive; RGS4 inh: inactive

How did c1cnc(N2CC[N+]3(CCCC3)CC2)nc1 do in these assays?
RGS4 act: -7.73*; MrgX1 ag: inactive; MrgX1 antagonist: inactive; MrgX1 allo act: inactive; RGS4 inh: inactive

What do the screens show for `CCNc1ccc(Br)cc(C(=O)/C=C/c2ccc(Cl)cc2Cl)c1=O`?
RGS4 act: inactive; MrgX1 ag: inactive; MrgX1 antagonist: -6.1*; MrgX1 allo act: inactive; RGS4 inh: inactive

How did CC1CC(C)CN(CCCNC(=O)Cn2ncc3c(=O)oc4ccccc4c32)C1 (configuration not stated) do in these assays?
RGS4 act: inactive; MrgX1 ag: inactive; MrgX1 antagonist: inactive; MrgX1 allo act: inactive; RGS4 inh: inactive

Results for COc1cccc(/C=N/Nc2nc(Nc3ccc([N+](=O)[O-])cc3)nc(N3CCCC3)n2)c1O ?
RGS4 act: -9.22*; MrgX1 ag: inactive; MrgX1 antagonist: inactive; MrgX1 allo act: inactive; RGS4 inh: inactive
